Data from ChEMBL document CHEMBL2150881, “JD-5006 and JD-5037: peripherally restricted (PR) cannabinoid-1 receptor blockers related to SLV-319 (Ibipinabant) as metabolic disorder therapeutics devoid of CNS liabilities” (Bioorg Med Chem Lett, 2012).
Activity calls are given as the source filed them. The rule behind the calls is not given here.

Key:
Cannabinoid receptor 2 = Cannabinoid receptor 2 (Homo sapiens, UniProt P34972); assay: Displacement of 3[H]ligand from recombinant human CB2 receptor
Method in brief: (§1)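 Radioligand displacement from human recombinant CB1 and CB2 protein by a [³H] ligand. Initial screen at two concentrations in duplicate, with values >100 nM estimated. Percent inhibition read at 100 nM. IC₅₀ taken from four-point concentration curves run in duplicate.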

MDCK [1] = assay: (§2) Apparent permeability from basolateral to apical side in MDR expressing MDCK cells by LC-MS-MS analysis; type: ADME, cell-based, Canis lupus familiaris; details: dog, mdck
Method in brief: (§3)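 Permeability measured across MDR-MDCK kidney cell monolayers, giving apparent permeability (Papp) in the apical-to-basolateral and basolateral-to-apical directions.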

MDCK [2] = assay: (§4) Efflux ratio of permeability from […] in MDR expressing MDCK cells; type: ADME, cell-based, Canis lupus familiaris; details: dog, mdck
MDCK [3] = assay: (§5) Apparent permeability from apical to basolateral side in MDR expressing MDCK cells by LC-MS-MS analysis; type: ADME, cell-based, Canis lupus familiaris; details: dog, mdck; method in brief: as §3
Cannabinoid receptor 1 [4] = biological target: T1, Cannabinoid receptor 1 (Homo sapiens, UniProt P21554); assay: Displacement of 3[H]ligand from recombinant human CB1 receptor; method in brief: as §1
Mus musculus [5] = assay: In vivo receptor occupancy at CB1 receptor in mouse hippocampus assessed as inhibition of [3H]SR141716A binding at 3 mg/kg, po for 3 days measured after 1 hr post last dose; type: functional
Method in brief: (§6)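 Chow-fed mice dosed orally once daily at 3 or 30 mg/kg for 3 consecutive days, killed 1 h after the last dose. [3H]SR141716A was given by lateral tail-vein injection 30 min before euthanasia. Hippocampus, cerebellum and brain stem (reference region) were scintillation-counted as DPM/mg. Binding potential = (receptor − reference)/reference. Occupancy (%) = 100 × (vehicle BP − drug BP)/vehicle BP. 5 animals per dose.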

Mus musculus [6] = assay: Antidyslipidemic activity in DIO mouse model assessed as reduction in terminal liver weight at 3 to 30 mg/kg, po for 21 days; type: functional; set-up: scale not given: the % may be the effect or the level left; details: dose mg/kg 3-30
Method in brief: (§7)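 Diet-induced obese mice dosed orally at 3, 10 and 30 mg/kg for 21 days alongside vehicle controls. Plasma triglycerides, ALT and terminal liver weight were measured at the end of dosing. p-values were given for each dose.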

Mus musculus [7] = assay: In vivo receptor occupancy at CB1 receptor in mouse hippocampus assessed as inhibition of [3H]SR141716A binding at 30 mg/kg, po for 3 days measured after 1 hr post last dose; type: functional; method in brief: as §6
Mus musculus [8] = assay: Antidyslipidemic activity in DIO mouse model assessed as reduction in terminal fasting triglyceride level at 3 mg/kg, po for 21 days; type: functional; set-up: scale not given: the % may be the effect or the level left; method in brief: as §7
Mus musculus [9] = assay: Antidyslipidemic activity in DIO mouse model assessed as reduction in terminal fasting triglyceride level at 30 mg/kg, po for 21 days; type: functional; set-up: scale not given: the % may be the effect or the level left; method in brief: as §7
[10] = biological target: Cannabinoid receptor 1 (Mus musculus) (UniProt P47746); details: Cerebellum, 30 mg/kg
Mus musculus [11] = assay: In vivo receptor occupancy at CB1 receptor in mouse cerebellum assessed as inhibition of [3H]SR141716A binding at 3 mg/kg, po for 3 days measured after 1 hr post last dose; type: functional; method in brief: as §6
Mus musculus [12] = assay: Antidyslipidemic activity in DIO mouse model assessed as reduction in terminal ALT level at 3 to 30 mg/kg, po for 21 days; type: functional; set-up: scale not given: the % may be the effect or the level left; details: dose mg/kg 3-30; method in brief: as §7
[13] = as §2; type: ADME, cell-based, Canis lupus familiaris; details: dog, MDCK-MDR1; method in brief: as §3
[14] = as §5; type: ADME, cell-based, Canis lupus familiaris; details: dog, MDCK-MDR1; method in brief: as §3
Brain = assay: Drug uptake in chow fed mouse brain assessed per gram of tissue at 100 mg/kg, po for 3 days measured 1 hr post last dose; type: ADME, organism-based; set-up: dose 100 mg/kg, route oral; details: in vivo
Method in brief: (§8)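 Chow-fed mice were dosed orally at 100 or 20 mg/kg for 3 consecutive days. Plasma and brain were taken 1 h after the last dose. Proteins were precipitated with 3× volume ice-cold acetonitrile containing internal standard, then centrifuged 15 min at 4 °C. Analysis by LC/MS/MS against calibrators in plasma or brain homogenate (1000 to 1.6 nM). Brain is given as ng/gm and also as % of plasma.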

[15] = Plasma concentration in chow fed mouse at 100 mg/kg, po for 3 days measured after 1 hr post last dose; type: ADME, organism-based; set-up: dose 100 mg/kg, route oral; method in brief: as §8
[16] = as §4; type: ADME, cell-based, Canis lupus familiaris; details: dog, MDCK-MDR1
Cannabinoid receptor 1 [17] = biological target: T1, Cannabinoid receptor 1; assay: Inverse agonist activity against CB1 receptor expressed in human CHO cells assessed as effect on forskolin-stimulated cAMP level; type: functional, cell-based
Mus musculus [18] = assay: Antidyslipidemic activity in DIO mouse model assessed as reduction in terminal fasting triglyceride level at 3 to 30 mg/kg, po for 21 days; type: functional; set-up: scale not given: the % may be the effect or the level left; details: dose mg/kg 3-30; method in brief: as §7
[19] = Drug uptake in chow fed mouse brain at 20 mg/kg, po for 3 days measured after 1 hr post last dose; type: ADME, organism-based; set-up: dose 20 mg/kg, route oral; details: read-out: Drug uptake; method in brief: as §8
Mus musculus [20] = assay: Antidiabetic activity in high fat diet-fed diabetes mouse model assessed as reduction in glucose level at 20 mg/kg for 7 days by glucose tolerance test; type: functional, organism-based; set-up: dose 20 mg/kg
Method in brief: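 Mice kept on high-fat diet for 14 weeks were given 20 mg/kg PO for seven days. They were then challenged with glucose at 2 g/kg body weight, and glucose elimination was followed.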

Mus musculus [21] = assay: Antidiabetic activity in high fat diet-fed diabetes mouse model assessed as […] in insulin sensitivity at 20 mg/kg for 7 days by glucose tolerance test; type: functional, organism-based; set-up: dose 20 mg/kg
[22] = Plasma concentration in chow fed mouse at 20 mg/kg, po for 3 days measured after 1 hr post last dose; type: ADME, organism-based; set-up: dose 20 mg/kg, route oral; method in brief: as §8

T1 sequence (P21554 whole entry): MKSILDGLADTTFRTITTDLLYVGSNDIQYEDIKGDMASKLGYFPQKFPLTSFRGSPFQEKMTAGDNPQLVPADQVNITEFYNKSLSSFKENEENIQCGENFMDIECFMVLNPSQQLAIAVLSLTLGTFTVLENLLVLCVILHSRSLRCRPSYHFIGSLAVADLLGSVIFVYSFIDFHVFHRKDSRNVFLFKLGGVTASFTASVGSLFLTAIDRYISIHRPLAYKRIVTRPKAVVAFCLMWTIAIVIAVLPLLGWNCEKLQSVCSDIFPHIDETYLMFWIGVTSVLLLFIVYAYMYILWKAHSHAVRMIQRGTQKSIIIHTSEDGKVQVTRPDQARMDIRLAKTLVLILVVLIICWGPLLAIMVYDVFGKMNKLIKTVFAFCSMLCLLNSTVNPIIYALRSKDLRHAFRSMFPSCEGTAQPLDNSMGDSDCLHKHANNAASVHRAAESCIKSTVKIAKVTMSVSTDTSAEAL
Sequence of Cannabinoid receptor 1 (Mus musculus) (P47746 whole entry): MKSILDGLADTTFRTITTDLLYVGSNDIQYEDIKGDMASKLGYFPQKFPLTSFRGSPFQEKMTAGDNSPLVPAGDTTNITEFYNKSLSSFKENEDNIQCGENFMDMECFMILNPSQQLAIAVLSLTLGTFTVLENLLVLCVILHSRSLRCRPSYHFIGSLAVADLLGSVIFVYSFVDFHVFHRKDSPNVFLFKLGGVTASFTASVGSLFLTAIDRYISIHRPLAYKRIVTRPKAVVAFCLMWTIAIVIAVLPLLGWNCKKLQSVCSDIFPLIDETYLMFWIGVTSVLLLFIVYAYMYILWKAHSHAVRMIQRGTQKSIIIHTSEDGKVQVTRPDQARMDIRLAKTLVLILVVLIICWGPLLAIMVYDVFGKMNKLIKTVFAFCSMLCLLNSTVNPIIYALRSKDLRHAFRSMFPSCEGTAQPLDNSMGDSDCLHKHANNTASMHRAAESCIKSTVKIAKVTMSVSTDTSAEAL
Sequence of Cannabinoid receptor 2 (P34972 whole entry): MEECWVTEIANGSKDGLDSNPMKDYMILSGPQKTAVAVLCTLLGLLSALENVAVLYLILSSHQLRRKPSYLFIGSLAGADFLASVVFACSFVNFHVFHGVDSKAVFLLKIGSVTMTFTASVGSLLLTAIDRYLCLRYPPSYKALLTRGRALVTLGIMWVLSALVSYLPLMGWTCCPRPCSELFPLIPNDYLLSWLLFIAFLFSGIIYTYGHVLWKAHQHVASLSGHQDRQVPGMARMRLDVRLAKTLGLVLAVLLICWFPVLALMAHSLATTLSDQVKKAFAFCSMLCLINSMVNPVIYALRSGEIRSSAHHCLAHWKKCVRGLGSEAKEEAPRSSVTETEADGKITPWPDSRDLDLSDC

Compound | IC50 (Cannabinoid receptor 2) [nM] | IC50 (Cannabinoid receptor 1 [4]) [nM] | Occ (Mus musculus [5]) [%] | Occ (Mus musculus [7]) [%] | Occ (Mus musculus [11]) [%] | Papp B→A [13] [×10⁻⁶ cm/s] | Papp A→B [14] [×10⁻⁶ cm/s] | further results
NC(=O)CNC(=O)CN/C(=N\S(=O)(=O)c1ccc(Cl)cc1)N1CC(c2ccccc2)C(c2ccc(Cl)cc2)=N1 (centres undefined) | > 5000 | 25 |  |  |  |  |  | Papp (MDCK [1]): 22.3 ×10⁻⁶ cm/s; Ratio (MDCK [2]): 112; Papp (MDCK [3]): 0.2 ucm/s
CN/C(=N\S(=O)(=O)c1ccc(Cl)cc1)N1CC(c2ccccc2)C(c2ccc(Cl)cc2)=N1 (racemic) [RAC-IBIPINABANT] |  |  | 15 | 100 | 15 |  |  | Activity (Mus musculus [6]): 25%; Activity (Mus musculus [8]): 22%; Activity (Mus musculus [9]): 19%; Occ [10]: 102%; Activity (Mus musculus [12]): 56%
CC(C)[C@H](N/C(=N\S(=O)(=O)c1ccc(Cl)cc1)N1CC(c2ccccc2)C(c2ccc(Cl)cc2)=N1)C(N)=O (some centres undefined) | > 1000 | 2 |  |  |  | 16.6 | 1.08 | Drug uptake (Brain; BLD = below limit of detection): BLD; concentration at 1 h [15]: 3850 ng/mL
NC(=O)CCN=C(NS(=O)(=O)c1ccc(Cl)cc1)N1CC(c2ccccc2)C(c2ccc(Cl)cc2)=N1 (racemic) | > 5000 | 32 |  |  |  | 58 | 0.88 | efflux ratio [16]: 66
CNC(=NS(=O)(=O)c1ccc(Cl)cc1)N1CC(c2ccccc2)C(c2ccc(Cl)cc2)=N1 (racemic) [RAC-IBIPINABANT] |  |  |  |  |  | 10 | 9.45 | Drug uptake (Brain): 2080 ng/g; concentration at 1 h [15]: 5130 ng/mL
NC(=O)CN/C(=N\S(=O)(=O)c1ccc(Cl)cc1)N1CC(c2ccccc2)C(c2ccc(Cl)cc2)=N1 (racemic) [listing 1 of 2 here] | 5000 | 18 |  |  |  | 60.5 | 1.8 | Activity (Mus musculus [6]): 17%; IC50 (Cannabinoid receptor 1 [17]): 18 nM; Activity (Mus musculus [18]): 26%; Activity (Mus musculus [12]): 49%
CC(C)[C@H](N/C(=N\S(=O)(=O)c1ccc(Cl)cc1)N1C[C@H](c2ccccc2)C(c2ccc(Cl)cc2)=N1)C(N)=O | > 1000 | 0.5 | 10 | 0 | 0 |  |  | Occ [10]: 0%
C[C@H](N/C(=N\S(=O)(=O)c1ccc(Cl)cc1)N1CC(c2ccccc2)C(c2ccc(Cl)cc2)=N1)C(N)=O (some centres undefined) | > 1000 | 20 |  |  |  | 9.25 | 2.44 | efflux ratio [16]: 3.8
C[C@@H](O)[C@H](N/C(=N/S(=O)(=O)c1ccc(Cl)cc1)N1CC(c2ccccc2)C(c2ccc(Cl)cc2)=N1)C(N)=O (some centres undefined) | > 5000 | 7 |  |  |  | 18.6 | < 0.9 | efflux ratio [16]: > 20
NC(=O)CN=C(NS(=O)(=O)c1ccc(Cl)cc1)N1CC(c2ccccc2)C(c2ccc(Cl)cc2)=N1 (single isomer, unassigned; enantiomer 1) | > 5000 | 32 | 10 | 3 | 0 |  |  | Drug uptake (Brain): 685 ng/g; concentration at 1 h [15]: 16700 ng/mL
Cc1c(C(=O)NN2CCCCC2)nn(-c2ccc(Cl)cc2Cl)c1-c1ccc(Cl)cc1 [RIMONABANT] |  |  | 10 | 100 | 12 |  |  | concentration at 1 h [19]: 1080 ng/g; Occ [10]: 87%; Activity (Mus musculus [20]): Active; Activity (Mus musculus [21]): Active; concentration at 1 h [22]: 1200 ng/mL
NC(=O)CN/C(=N\S(=O)(=O)c1ccc(Cl)cc1)N1CC(c2ccccc2)C(c2ccc(Cl)cc2)=N1 (racemic) [listing 2 of 2 here] |  |  |  |  |  |  |  | Activity (Mus musculus [20]): Active; Activity (Mus musculus [21]): Active
